Data set [1] relates to Human alphaherpesvirus 1. Put plainly: Antiviral activity against Herpes simplex virus-1 KOS infected in primary rabbit kidney cells assessed as inhibition of virus-induced cytopathogenicity treated immediately after virus adsorption measured 2 to 3 days after virus infection. Type of data set: functional. The conditions noted are these: Human alphaherpesvirus 1, KOS.
In data set [2] the test system is Vesicular stomatitis virus. Put plainly: Antiviral activity against Vesicular stomatitis virus infected in primary rabbit kidney cells assessed as inhibition of virus-induced cytopathogenicity treated immediately after virus adsorption measured 2 to 3 days after virus infection. Type of data set: functional. (In general: Protection from cytopathic effect is a common read-out in antiviral testing.)

A short description of data set [3]: Antimetabolic activity against primary rabbit kidney cells assessed as inhibition of [2-14C]dUrd incorporation into DNA after 16 hrs. Type of data set: ADME, cell-based, Oryctolagus cuniculus. The essentials: (§1)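 Compound added to primary rabbit kidney cell cultures together with the radiolabeled DNA precursor. Input per 10^? cells: [methyl-3H]dThd 0.12 μCi/0.01 nmol, [2-14C]dUrd 14 μCi/250 nmol. Incorporation measured after 16 h incubation. Value is the concentration giving 50% inhibition of precursor incorporation.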

For data set [4], the system named is Human alphaherpesvirus 1. Put plainly: Antiviral activity against Herpes simplex virus-1 KOS infected in human skin fibroblast cells assessed as inhibition of virus-induced cytopathogenicity treated immediately after virus adsorption measured 2 to 3 days after virus infection. Type of data set: functional. The conditions noted are these: Human alphaherpesvirus 1, KOS.

Data set [5] in a line: Antimetabolic activity against primary rabbit kidney cells assessed as inhibition of [methyl-3H]dThd incorporation into DNA after 16 hrs. Type of data set: ADME, cell-based, Oryctolagus cuniculus. The essentials: as §1
In data set [6] the test system is Human alphaherpesvirus 2. Put plainly: Antiviral activity against Herpes simplex virus-2 LYONS infected in primary rabbit kidney cells assessed as inhibition of virus-induced cytopathogenicity treated immediately after virus adsorption measured 2 to 3 days after virus infection. To be noted: Human alphaherpesvirus 2, LYONS. Type of data set: functional.
Data set [7] deals with Human alphaherpesvirus 2. Put plainly: Antiviral activity against Herpes simplex virus-2 196 infected in primary rabbit kidney cells assessed as inhibition of virus-induced cytopathogenicity treated immediately after virus adsorption measured 2 to 3 days after virus infection. To be noted: Human alphaherpesvirus 2, 196. Type of data set: functional.
For data set [8], the system named is Human alphaherpesvirus 2. Description: Antiviral activity against Herpes simplex virus-2 196 infected in primary rabbit kidney cells assessed as inhibition of virus-induced cytopathogenicity at 200 ug/ml treated immediately after virus adsorption measured 2 to 3 days after virus infection. Type of data set: functional, organism-based.
The test system of data set [9] is Human alphaherpesvirus 2. Put plainly: Antiviral activity against Herpes simplex virus-2 LYONS infected in primary rabbit kidney cells assessed as inhibition of virus-induced cytopathogenicity at 200 ug/ml treated immediately after virus adsorption measured 2 to 3 days after virus infection. Type of data set: functional, organism-based.
The subject of data set [10] is Human alphaherpesvirus 1. Description: Antiviral activity against Herpes simplex virus-1 KOS infected in primary rabbit kidney cells assessed as inhibition of virus-induced cytopathogenicity at 200 ug/ml treated immediately after virus adsorption measured 2 to 3 days after virus infection. Type of data set: functional, organism-based.
In data set [11] the test system is Human alphaherpesvirus 1. Description: Antiviral activity against Herpes simplex virus-1 KOS infected in human skin fibroblast cells assessed as inhibition of virus-induced cytopathogenicity at 200 ug/ml treated immediately after virus adsorption measured 2 to 3 days after virus infection. Type of data set: functional, organism-based.
Another data set relates to Vaccinia virus. Description: Antiviral activity against Vaccinia virus infected in primary rabbit kidney cells assessed as growth inhibition at 100 ug/ml treated immediately after virus adsorption measured 24 to 48 hrs after virus infection. Type of data set: functional, organism-based. The conditions noted are these: Orthopoxvirus vaccinia.
Data set [12] concerns Human alphaherpesvirus 1. Put plainly: Antiviral activity against Herpes simplex virus-1 KOS infected in primary rabbit kidney cells assessed as log reduction in virus yield at 100 ug/ml treated immediately after virus adsorption measured 24 to 48 hrs after virus infection. Type of data set: functional.
Data set [13] in a line: Antiviral index, ratio of minimal toxic dose require to inhibit cellular DNA synthesis in primary rabbit kidney cells by 50% to minimal effective dose require to inhibit HSV1 KOS cytopathogenicity. Type of data set: toxicity, cell-based. In outline: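 Ratio of two doses. Numerator: dose inhibiting cellular DNA synthesis by 50%, measured as dThd or dUrd incorporation over 16 h. Denominator: minimal dose inhibiting HSV-1 KOS cytopathogenicity. For the CPE assay, virus input was 100 CCID50 per culture and compound was added right after adsorption. CPE was scored once untreated infected controls reached full CPE, generally at 2-3 days.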

≈ marks a conversion by molar mass, not a printed value. Calls of active or inactive are those of the source. The calls are words filed in the database; no cut-off is given here.

Consider `CCc1cn([C@@H]2O[C@H](CO)[C@@H](O)[C@@H]2O)c(=O)nc1N`, for which the MIC is 100 µg/mL (≈ 369 µM) with Human alphaherpesvirus 1 [1], > 200 µg/mL in data set [2], > 200 µg/mL in data set [3] and 20 µg/mL (≈ 73.7 µM) in the data set with Human alphaherpesvirus 1 [4].

For `O=c1ccn([C@@H]2O[C@H](CO)[C@@H](O)[C@@H]2O)c(=O)[nH]1` [ARAURIDINE], the MIC with Human alphaherpesvirus 1 [1] was 20 µg/mL (≈ 81.9 µM); in [2], > 200 µg/mL; in [3] it was > 400 µg/mL; in data set [5] it was 300 µg/mL (≈ 1230 µM); in the data set on Human alphaherpesvirus 2 [6], 20 µg/mL (≈ 81.9 µM); with Human alphaherpesvirus 1 [4], 20 µg/mL (≈ 81.9 µM). Also, the MIC in the data set with Human alphaherpesvirus 2 [7] worked out at 20 µg/mL (≈ 81.9 µM).

For the molecule `Nc1ccn([C@@H]2O[C@H](CO)[C@@H](O)[C@@H]2O)c(=O)n1` [CYTARABINE], the MIC in the data set on Human alphaherpesvirus 1 [1] amounted to 0.03 µg/mL (≈ 0.123 µM); in [2], 4 µg/mL (≈ 16.4 µM); in data set [3] it was 0.05 µg/mL (≈ 0.206 µM); in data set [5] it was 0.1 µg/mL (≈ 0.411 µM); in the data set with Human alphaherpesvirus 2 [6], 0.04 µg/mL (≈ 0.164 µM); in the data set on Human alphaherpesvirus 1 [4], 0.02 µg/mL (≈ 0.0822 µM). Further, the MIC in the data set with Human alphaherpesvirus 2 [7] turned out to be 0.03 µg/mL (≈ 0.123 µM).

On to `CCc1cn([C@H]2O[C@H](CO)[C@@H](O)[C@@H]2O)c(=O)nc1N`, for which the inhibition result in the data set with Human alphaherpesvirus 2 [8], in the data set with Human alphaherpesvirus 2 [9], in the data set with Human alphaherpesvirus 1 [10] and in the data set with Human alphaherpesvirus 1 [11] was “inactive” throughout.

With `Cc1cn([C@@H]2O[C@H](CO)[C@@H](O)[C@@H]2O)c(=O)[nH]c1=O`, the MIC is 0.2 µg/mL (≈ 0.775 µM) in the data set with Human alphaherpesvirus 1 [1]; > 200 µg/mL in data set [2]; 300 µg/mL (≈ 1160 µM) in data set [3]; 300 µg/mL (≈ 1160 µM) in data set [5]; 0.3 µg/mL (≈ 1.16 µM) with Human alphaherpesvirus 2 [6]; 0.1 µg/mL (≈ 0.387 µM) in the data set with Human alphaherpesvirus 1 [4]. The MIC in the data set with Human alphaherpesvirus 2 [7] amounted to 0.4 µg/mL (≈ 1.55 µM).

As for `CCc1cn([C@@H]2O[C@H](CO)[C@@H](O)[C@@H]2O)c(=O)[nH]c1=O`, the inhibition entry in the data set with Vaccinia virus is “inactive”. Moreover, in the data set with Human alphaherpesvirus 1 [12], the log10PFU/ml is reported as >3. Further, the MIC is 2 µg/mL (≈ 7.35 µM) with Human alphaherpesvirus 1 [1]; > 200 µg/mL in [2]; > 200 µg/mL in [3]; > 200 µg/mL in data set [5]; 10 µg/mL (≈ 36.7 µM) in the data set on Human alphaherpesvirus 2 [6]; 2 µg/mL (≈ 7.35 µM) in the data set on Human alphaherpesvirus 1 [4]. Besides, the MIC with Human alphaherpesvirus 2 [7] turned out to be 20 µg/mL (≈ 73.5 µM). Moreover, the selectivity ratio in [13] is > 100.

Turning to `CCc1cn([C@H]2O[C@H](CO)[C@@H](O)[C@@H]2O)c(=O)[nH]c1=O`, the inhibition entry in the data set with Human alphaherpesvirus 2 [8], in the data set on Human alphaherpesvirus 2 [9], in the data set with Human alphaherpesvirus 1 [10] and in the data set with Human alphaherpesvirus 1 [11] was “inactive” each time.
